Key:
[1] = test system: Vero; assay: Cytotoxicity against african green monkey Vero cells; type: cell-based; details: Chlorocebus sabaeus
[2] = test system: Saccharomyces cerevisiae; assay: Growth inhibition of Yeast expressing rad52 mutant by yeast bioassay; type: functional
How it was run: (§1)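 Agar diffusion assay: 100 µL wells cut in an agar layer overlaid with the repair-deficient yeast strain (∆rad52, or ∆rad52∆top1). IC12 in µg/mL is the concentration giving a 12 mm inhibition zone around the well.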

[3] = Cytotoxicity against rat H4IIE cells by XTT assay; type: functional, cell-based
How it was run: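 H4IIE rat hepatoma cells in culture; growth read out with the XTT protocol. IC50 in µM is the concentration giving 50% growth inhibition. Active compounds were run in two separate assays, and both values are reported.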

[4] = test system: Saccharomyces cerevisiae; assay: Growth inhibition of Yeast expressing rad52.top1 mutant by yeast bioassay; type: functional; how it was run: as §1

CC(O)c1cc2c(o1)C(=O)c1ccccc1C2=O (configuration not stated)
IC50 [1]: 15.3 µM | IC12 [2]: 14 µg/mL

CC(CO)(CO)NCc1cc2c(o1)C(=O)c1ccccc1C2=O
IC50 [3]: 2 µM | IC12 [4]: 240 µg/mL | IC12 [2]: > 500 µg/mL

O=Cc1cc2c(o1)C(=O)c1ccccc1C2=O
IC50 [3]: 2 µM | IC12 [4]: 44 µg/mL | IC12 [2]: 160 µg/mL

O=C1c2ccccc2C(=O)c2oc(CNC(CO)(CO)CO)cc21
IC50 [3]: > 20 µM | IC12 [4]: > 250 µg/mL | IC12 [2]: > 500 µg/mL

O=C1c2ccccc2C(=O)c2oc(CNCC(O)CO)cc21 (configuration not stated)
IC50 [3]: 2 µM | IC12 [4]: 220 µg/mL | IC12 [2]: > 500 µg/mL

CC(C)(CO)NCc1cc2c(o1)C(=O)c1ccccc1C2=O
IC50 [3]: 4 µM | IC12 [4]: 210 µg/mL | IC12 [2]: > 500 µg/mL

COc1cc(OC)c2c(c1)C(=O)c1occc1C2=O
IC50 [3]: 5 µM | IC12 [4]: 125 µg/mL | IC12 [2]: > 8000 µg/mL

COc1ccc2cn(C(C)(CO)CO)c3c2c1C(=O)c1ccoc1-3
IC50 [3]: > 20 µM | IC12 [4]: > 500 µg/mL | IC12 [2]: > 500 µg/mL

CCC(CO)(CO)NCc1cc2c(o1)C(=O)c1ccccc1C2=O
IC50 [3]: 5 µM | IC12 [4]: > 500 µg/mL | IC12 [2]: > 500 µg/mL

COc1cccc2c1C(=O)c1ccoc1C2=O
IC50 [3]: 7 µM | IC12 [4]: 44 µg/mL | IC12 [2]: 152 µg/mL

O=C1c2ccccc2C(=O)c2occc21
IC50 [3]: 5 µM | IC12 [4]: 17 µg/mL | IC12 [2]: 83 µg/mL

— ChEMBL document CHEMBL1144065, “Synthesis of furanonaphthoquinones with hydroxyamino side chains” (J Nat Prod, 1999)
